CAL PDZ FP-1: blocks peptide binding to the human CAL PDZ domain. purified CAL PDZ, TMR-peptide fluorescence polarization, 1 h. inhibition, % at 24.9 µM. Q9HD26. 300,000 compounds, 0.92% hits;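 active means mean inhibition of at least 30% with at least half of replicates also reaching 30%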
CAL PDZ FP-2: inhibitors of human CAL PDZ peptide binding; purified CAL PDZ, TMR-peptide fluorescence polarization, 1 h; 330,000 compounds, 0.02% hits; inhibition, % at 20 µM; Q9HD26;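 active means highest replicate inhibition of at least 40%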
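System: purified tagged CAL PDZ domain construct (CerCALP). Schedule: 1 h incubation at room temperature before polarization reading. Medium: 25 mM sodium phosphate pH 7.4, 150 mM NaCl, TCEP, IgG, Thesit. Read-out: percent inhibition from loss of millipolarization. Measured by: FP readout, S and P plane fluorescence. Probe or stimulus: fluorescent TMR peptide probe.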
A3G deaminase: APOBEC3G (human) deaminase inhibition; recombinant A3G, ssDNA deamination FAM/TAMRA fluorescence; AID 493012; inhibition, % at 20 µM; 330,000 compounds, 0.28% hits; Q9HC16;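 active means inhibition of at least 40% at 20 µM, with no more than 30% in the related APOBEC3A deaminase screen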
Target sequence (Q9HC16 whole entry, looked up): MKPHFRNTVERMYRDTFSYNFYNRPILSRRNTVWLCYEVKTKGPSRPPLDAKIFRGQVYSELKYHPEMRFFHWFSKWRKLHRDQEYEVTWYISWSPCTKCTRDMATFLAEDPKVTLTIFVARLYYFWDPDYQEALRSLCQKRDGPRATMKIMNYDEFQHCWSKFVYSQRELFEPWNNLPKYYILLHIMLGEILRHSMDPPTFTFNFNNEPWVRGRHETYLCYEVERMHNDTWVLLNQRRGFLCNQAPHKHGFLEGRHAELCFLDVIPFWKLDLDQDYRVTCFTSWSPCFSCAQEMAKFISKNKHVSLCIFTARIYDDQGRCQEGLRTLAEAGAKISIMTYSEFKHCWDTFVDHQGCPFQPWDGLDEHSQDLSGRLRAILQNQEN
A3A deaminase: human APOBEC3A DNA deaminase inhibition; P31941; recombinant A3A, FAM/TAMRA ssDNA deamination fluorescence; inhibition, % at 20 µM; 330,000 compounds, 0.41% hits; AID 493011;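 active means at least 40% inhibition at 20 µM here, with at most 30% in a related deaminase screen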
Target sequence (P31941 whole entry, looked up): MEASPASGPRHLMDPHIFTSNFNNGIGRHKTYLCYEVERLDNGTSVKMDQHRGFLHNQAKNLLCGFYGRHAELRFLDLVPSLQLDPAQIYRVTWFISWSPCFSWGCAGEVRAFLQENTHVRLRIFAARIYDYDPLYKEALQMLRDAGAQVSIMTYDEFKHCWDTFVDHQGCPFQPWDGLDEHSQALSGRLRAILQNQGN
C-LANA FP: KSHV C-LANA DNA binding inhibition. inhibition, % at 9 µM. 340,000 compounds, 0.078% hits. MBP-C-LANA/FAM-LBS DNA binding, fluorescence polarization;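 active means highest replicate inhibition at or above 60% at 9 µM, even if other replicates fall short; inactive means all replicates below 60% inhibition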
Keap1 Nrf2 FP: Keap1-Nrf2 (human) interaction inhibition | Q14145 | Keap1 Kelch-Nrf2 peptide fluorescence polarization, 1536-well | inhibition, % at 9.4 µM | 340,000 compounds, 0.15% hits; in the data active means inhibition above about 12%;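 further: human Keap1 Kelch domain with fluorescein labeled Nrf2 9mer peptide probe; higher means more block of Keap1 binding to Nrf2 peptide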
Each line names hits and unclear results; the compound was inactive in the other large screens. Rows were chosen to be rich in hits. Some 1.7% of all compounds tested hit in one or more screens of this group.

CC(/C=C1\SC(=S)N(CCCC(=O)Nc2ccc(C(=O)O)cc2)C1=O)=C\c1ccccc1	C-LANA FP 85.2
CC1(NC(=O)Nc2ccccc2)CCS(=O)(=O)C1 (centres undefined)	none (no result: CAL PDZ FP-1, CAL PDZ FP-2, C-LANA FP, Keap1 Nrf2 FP)
Cc1onc(-c2c(F)cccc2Cl)c1C(=O)NCc1ccccn1	CAL PDZ FP-1 87.7
Nc1nc(SCc2ccccc2)c2ncn(C3OC(CO)C(O)C3O)c2n1 (centres undefined)	none (no result: A3G deaminase, A3A deaminase)
CC[C@@H]1CCCCc2ccccc2[C@H](C(=O)C[C@H](O)CC(C)=O)OC1=O	CAL PDZ FP-1 54.0
Cc1cccc(N(Cc2cc(=O)[nH]c3ccccc23)C(=O)C(C)C)c1	CAL PDZ FP-1 35.0 (no result: CAL PDZ FP-2)
CCc1ccc(CNC(=O)C2CCCN(c3nnc(C)c4c(C)n(-c5ccccc5)nc34)C2)cc1 (centres undefined)	CAL PDZ FP-1 63.8
O=C(OCC(=O)N1CCCCCC1)c1ccc[nH]c1=O	none
Fc1ccccc1Cn1c2[n+](c3ccc(C(F)(F)F)cc31)CCCCC2	none
O=C(NCC1CCCCC1)c1cccnc1	CAL PDZ FP-1 43.4
CC(C)[C@H](NC(=O)c1ccc(Br)cc1)C(=O)NC1CCCCC1	CAL PDZ FP-1 86.0
CN(C)C(=O)c1ccc(NC(=O)COc2cccc3c2OC(C)(C)C3)cc1	none
CC(C)(C)c1ccc(C(=O)NC(=S)Nc2ccc(N3CCOCC3)cc2)cc1	CAL PDZ FP-1 32.6
O=C(CNC(=O)c1cccc([N+](=O)[O-])c1)NC1CCCc2ccccc21 (centres undefined)	CAL PDZ FP-1 35.4
O=C1c2cccc3c([N+](=O)[O-])ccc(c23)C(=O)N1O	Keap1 Nrf2 FP 19.9
Nc1cc(Cl)ccc1C(=O)OCC(=O)NCc1cccs1	none
COc1ccc(NC(=O)CN(C)CC(=O)Nc2ccc(Cl)c(S(=O)(=O)N(C)C)c2)cc1	CAL PDZ FP-1 39.9
C[C@H]1c2cccc(O)c2C(=O)C2C(=O)C3(O)C(=O)C(C(N)=O)C(=O)[C@@H](N(C)C)[C@@H]3[C@@H](O)[C@@H]21 (some centres undefined)	none
O=C(NCCN1CCOCC1)C1(C(F)(F)F)C/C(=C\Cc2ccccc2)CCCO1 (centres undefined)	none
O=C(OCC(=O)N1CCOCC1)c1ccc[nH]c1=O	CAL PDZ FP-2 124.8
Cc1noc(C)c1COc1ccccc1C(=O)N(C)CC(=O)Nc1ccc(F)cc1	none
O=c1c2cc(Br)ccc2[nH]c(=S)n1Cc1ccccc1	none (no result: CAL PDZ FP-1)
CN(c1cccc2cccnc12)S(=O)(=O)c1ccccc1	none
CN(C)CCCn1c2c(c(SCC(=O)Nc3cccc4ccccc34)nc1=O)CCCC2	CAL PDZ FP-1 48.8
O=C(c1ccccc1)C1N=NCC1c1ccc(Cl)cc1 (centres undefined)	CAL PDZ FP-1 174.1 (no result: A3G deaminase, A3A deaminase)
Cc1cccc(N2CCN(C(=O)Cn3sc4nc(C)cc(C)c4c3=O)CC2C)c1 (centres undefined)	A3G deaminase 53.1
O=C(COc1ccccc1[N+](=O)[O-])NCC1COc2ccccc2O1 (centres undefined)	CAL PDZ FP-1 30.1
Cc1nc(/C=[N+](\[O-])C(C)(C)/C=N/O)n(O)c1C	CAL PDZ FP-1 59.4
CCOC(=O)NNC(=O)NCCCCCCNC(=O)NNC(=O)OCC	none (no result: CAL PDZ FP-1)
Cc1ccccc1NC(=O)Cn1c(=O)oc2ccccc21	none
Cc1snc(SCC(=O)c2ccc([N+](=O)[O-])cc2)c1C#N	A3G deaminase 50.2
COc1ccc([C@H]2CC(=O)C=C(c3ccc(Oc4ccccc4)cc3)C2)cc1OC	none
COC(=O)c1cccc(N2C(=O)c3cccnc3C2=O)c1	none
Cc1ccc(NC(=O)CSCC(=O)Nc2ccccc2C(=O)NC2CC2)cc1	none
Cc1ccc(CCNC(=O)C2CCC(=O)N(Cc3cccc(F)c3)C2)cc1 (centres undefined)	CAL PDZ FP-1 59.3
Cc1ccc(C)c(N2CCN(c3ccncc3N)CC2)c1	none
O=C(CN1C(=O)/C(=C\c2ccco2)SC1=S)Nc1ccc(O)cc1C(=O)O	C-LANA FP 63.7
O=C1CCC(C(=O)OCC(=O)Nc2ccc(Cl)cc2C(F)(F)F)=NN1	none
N#CC1(C#N)C(c2ccccc2)OC23CCCCC2C1(C#N)C(=N)O3 (centres undefined)	Keap1 Nrf2 FP 21.2 (no result: CAL PDZ FP-1)
Cc1cc(CN(C)C(=O)C2CCC(=O)N(CCc3cccc(F)c3)C2)on1 (centres undefined)	CAL PDZ FP-1 58.8
CC(=O)c1cccc(N2C(=NC(=O)C3CCCCC3)SC3CS(=O)(=O)CC32)c1 (centres undefined)	none
COc1ccc(NC(=O)NC2(C)CCS(=O)(=O)C2)cc1 (centres undefined)	CAL PDZ FP-1 62.8
Nc1nc(SCC(=O)c2ccc(Cl)cc2)c2ncn(C3OC(CO)C(O)C3O)c2n1 (centres undefined)	CAL PDZ FP-1 53.0 (no result: A3G deaminase, A3A deaminase)
O=C(Cc1ccccc1)c1c[nH]c(C(=O)C(Cl)(Cl)Cl)c1	CAL PDZ FP-1 167.9
CCCN1CCC(NC(=O)Nc2cc(Cl)ccc2OC)CC1	CAL PDZ FP-1 35.8
c1ccc2c(c1)CC1(CCCC1)N=C2N1CCOCC1	CAL PDZ FP-1 68.1
Cc1nc2c(=O)[nH]c(=S)[nH]c2[nH]c1=O	C-LANA FP 103.4, Keap1 Nrf2 FP inconclusive (no result: A3G deaminase, A3A deaminase)
O=C(NCc1ccc2c(c1)OCO2)c1ccc2c(c1)OCO2	none
CCOc1c2ccc(C(=O)NCc3ccc(C)cc3)cc2nn1CCOC	none
COc1ccc(C)cc1N(CC(=O)N1CCCCCC1)S(=O)(=O)c1ccccc1	none
Nc1nnc(SCC(=O)Nc2nccs2)s1	none (no result: CAL PDZ FP-1)
CSc1nc(NCCOCCO)c2sc3nc(-c4ccco4)c4c(c3c2n1)CCC4	CAL PDZ FP-1 65.9
O=[N+]([O-])c1ccccc1CSc1ccccn1	none
S=C(N/N=C/c1ccccc1Cl)Nc1cccc(Cl)c1Cl	none
N#CCCN(C(=O)COC(=O)COc1ccccc1Cc1ccccc1)c1ccccc1	CAL PDZ FP-1 44.5
Cc1ccc(S(=O)(=O)NCCNS(=O)(=O)c2ccc(C)cc2)cc1	CAL PDZ FP-1 56.1 (no result: CAL PDZ FP-2)
CN1CC(c2ccccc2)Oc2ccccc2C1=S (centres undefined)	CAL PDZ FP-1 66.6
O=C(NCc1cccnc1)c1ccc(Cn2c(=S)[nH]c3ccc(Br)cc3c2=O)cc1	CAL PDZ FP-1 active
CCN(C(=O)c1ccc(NC(=O)Cc2ccccc2)cc1)c1ccccc1	CAL PDZ FP-1 48.1
COc1ccc(CCC(=O)N2CCN(S(=O)(=O)c3cccc(Cl)c3)CC2)cc1	none (no result: CAL PDZ FP-1)
Cc1cc(C)n(Cc2ccccc2Cl)n1	CAL PDZ FP-1 41.2 (no result: CAL PDZ FP-2)
CCCCCCC(=O)Nc1ccc(Br)cn1	CAL PDZ FP-1 63.0
Cc1nn(C)c(C)c1N1C(=O)c2cccc3c(N)ccc(c23)C1=O	C-LANA FP 183.4, Keap1 Nrf2 FP 116.4 (no result: A3G deaminase, A3A deaminase)
CN(C(=O)c1cc(COc2c(F)cccc2F)on1)C1CCOC1 (centres undefined)	none
NC(=O)/C(=C\c1ccncc1)c1cccc2ccccc12	CAL PDZ FP-1 73.9
COc1cccc(/C=C2\SC(=S)N(CCC(=O)N3CCCCC3CCO)C2=O)c1 (centres undefined)	none (no result: CAL PDZ FP-1)

Assay outcomes: PubChem BioAssay, several laboratories
